{"source": "ChEMBL document CHEMBL1149158", "about": "“Combination of paclitaxel and nitric oxide as a novel treatment for the reduction of restenosis” (J Med Chem, 2004)", "key": {"[1]": {"test": "Stent coated compound was evaluated for mercury displaceable NO before sterilization (Electron-Beam Radiation)", "assay_type": "functional"}, "[2]": {"test": "Stent coated compound was evaluated for mercury displaceable NO after sterilization (Electron-Beam Radiation)", "assay_type": "functional"}, "[3]": {"test_system": "Oryctolagus cuniculus", "test": "In vivo nitric oxide(NO) release was determined by the coated stent compound in rabbit iliac at 0 h; value expressed as mercury displaceable nitric oxide", "assay_type": "functional"}, "[4]": {"test_system": "Coronary artery smooth muscle cell line", "test": "(§1) In vitro antiproliferative effect on cultured human coronary artery smooth muscle cells (hCASMC)", "assay_type": "functional, cell-based", "in_short": "(§2)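 Human coronary artery smooth muscle cells seeded at 3×10^4 per well in SmGM2 growth medium; compound added from 1000× ethanol stock 3-4 h after seeding, ethanol vehicle controls, n = 4 per point. After 68-72 h cells trypsinized and viable (Trypan Blue negative) cells counted by hemacytometer; mean ± SD.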"}, "[5]": {"test_system": "Oryctolagus cuniculus", "test": "In vivo nitric oxide(NO) release was determined by the coated stent compound in rabbit iliac at 6 hrs; value expressed as mercury displaceable nitric oxide", "assay_type": "functional", "in_short": "(§3)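 Coated stent deployed in rabbit iliac artery, position confirmed by angiography; 6 h later animal euthanized with 120 mg/kg iv sodium pentobarbital, stent recovered from the artery and nitrosothiol/NO content measured by chemiluminescence; retained content expressed relative to original load.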"}, "[6]": {"test_system": "Oryctolagus cuniculus", "test": "In vivo nitric oxide(NO) release was determined by the coated stent compound in rabbit iliac at 6 hrs; value expressed as percent remaining nitric oxide", "assay_type": "functional", "in_short": "as §3"}, "[7]": {"species": "Oryctolagus cuniculus", "test": "Compound was evaluated to determine the stenosis in Rabbit Iliac Arteries value expressed as difference from polymer coated stents", "assay_type": "functional"}, "[8]": {"species": "Oryctolagus cuniculus", "test": "Compound was evaluated to determine the stenosis in Rabbit Iliac Arteries value expressed as difference from bare stents", "assay_type": "functional"}, "[9]": {"species": "Oryctolagus cuniculus", "test": "Compound was evaluated to determine the stenosis in Rabbit Iliac Arteries", "assay_type": "functional"}, "[10]": {"species": "Oryctolagus cuniculus", "test": "Compound was evaluated to determine the stenosis in Rabbit Iliac Arteries value expressed as net effect of NO over paclitaxel coated stents", "assay_type": "functional"}, "[11]": {"species": "Homo sapiens", "test": "as §1", "assay_type": "functional", "in_short": "as §2"}, "[12]": {"species": "Oryctolagus cuniculus", "test": "In vitro antiplatelet aggregatory effect in rabbit platelet rich plasma (PRP)", "assay_type": "functional", "in_short": "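Rabbit blood collected 10:1 into 3.8% trisodium citrate pH 6.5, spun 180g 15 min at 21 °C to give PRP. PRP preincubated 2 min at 37 °C with compound (500× ethanol stock), then aggregation induced with ADP (5–10 μM) and followed in an aggregometer; percent inhibition calculated relative to maximum aggregation amplitude.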"}}, "data": [{"smiles": "CC(=O)O[C@H]1C(=O)[C@@]2(C)C([C@H](OC(=O)c3ccccc3)[C@]3(O)C[C@H](OC(=O)[C@H](O)[C@@H](NC(=O)c4ccccc4)c4ccccc4)C(C)=C1C3(C)C)[C@]1(OC(C)=O)CO[C@@H]1C[C@@H]2OC(=O)CC(C)(C)SN=O.CN(C)C(=O)CC1(SN=O)C2CC3CC(C2)CC1C3", "note": "(some centres not stated) [listing 1 of 2 here]", "values": [{"measurement": "Activity", "setting": "[1]", "value": 733, "unit": "nM stent-1"}, {"measurement": "Activity", "setting": "[2]", "value": 746, "unit": "nM stent-1"}]}, {"smiles": "CN(C)C(=O)CC1(SN=O)C2CC3CC(C2)CC1C3", "note": "(configuration not stated)", "values": [{"measurement": "Activity", "setting": "[1]", "value": 436, "unit": "nM stent-1"}, {"measurement": "Activity", "setting": "[3]", "value": 417, "unit": "nmol/stent"}, {"measurement": "Activity", "setting": "[2]", "value": 440, "unit": "nM stent-1"}, {"measurement": "IC50", "setting": "[4]", "value": 15000, "unit": "nM"}, {"measurement": "Activity", "setting": "[5]", "value": 18, "unit": "nM stent-1"}, {"measurement": "Activity", "setting": "[6]", "value": 5, "unit": "%"}]}, {"smiles": "CC(=O)O[C@H]1C(=O)[C@@]2(C)C([C@H](OC(=O)c3ccccc3)[C@]3(O)C[C@H](OC(=O)[C@H](O)[C@@H](NC(=O)c4ccccc4)c4ccccc4)C(C)=C1C3(C)C)[C@]1(OC(C)=O)CO[C@@H]1C[C@@H]2OC(=O)CC(C)(C)SN=O.CN(C)C(=O)CC1(SN=O)C2CC3CC(C2)CC1C3", "note": "(some centres not stated) [listing 2 of 2 here]", "values": [{"measurement": "Activity", "setting": "[7]", "value": -41, "unit": "%"}, {"measurement": "Activity", "setting": "[8]", "value": -18, "unit": "%"}, {"measurement": "Activity", "setting": "[3]", "value": 627, "unit": "nmol/stent"}, {"measurement": "Stenosis", "setting": "[9]", "value": 15, "unit": "%"}, {"measurement": "Activity", "setting": "[10]", "value": -34, "unit": "%"}, {"measurement": "Activity", "setting": "[5]", "value": 209, "unit": "nM stent-1"}, {"measurement": "Activity", "setting": "[6]", "value": 31, "unit": "%"}]}, {"smiles": "CC(=O)O[C@H]1C(=O)[C@@]2(C)C([C@H](OC(=O)c3ccccc3)[C@]3(O)C[C@H](OC(=O)[C@H](O)[C@@H](NC(=O)c4ccccc4)c4ccccc4)C(C)=C1C3(C)C)[C@]1(OC(C)=O)CO[C@@H]1C[C@@H]2OC(=O)CC(C)(C)SN=O", "note": "(some centres not stated) [listing 1 of 2 here]", "values": [{"measurement": "IC50", "setting": "[11]", "value": "~20", "unit": "nM"}, {"measurement": "IC50", "setting": "[12]", "value": 10000, "unit": "nM"}, {"measurement": "Activity", "setting": "[3]", "value": 369, "unit": "nmol/stent"}, {"measurement": "Activity", "setting": "[5]", "value": 214, "unit": "nM stent-1"}, {"measurement": "Activity", "setting": "[6]", "value": 65, "unit": "%"}]}, {"smiles": "CC(=O)O[C@H]1C(=O)[C@@]2(C)C([C@H](OC(=O)c3ccccc3)[C@]3(O)C[C@H](OC(=O)[C@H](O)[C@@H](NC(=O)c4ccccc4)c4ccccc4)C(C)=C1C3(C)C)[C@]1(OC(C)=O)CO[C@@H]1C[C@@H]2OC(=O)CC(C)(C)SN=O", "note": "(some centres not stated) [listing 2 of 2 here]", "values": [{"measurement": "Activity", "setting": "[1]", "value": 349, "unit": "nM stent-1"}, {"measurement": "Activity", "setting": "[2]", "value": 316, "unit": "nM stent-1"}]}, {"smiles": "CC(=O)O[C@H]1C(=O)[C@@]2(C)C([C@H](OC(=O)c3ccccc3)[C@]3(O)C[C@H](OC(=O)[C@H](O)[C@@H](NC(=O)c4ccccc4)c4ccccc4)C(C)=C1C3(C)C)[C@]1(OC(C)=O)CO[C@@H]1C[C@@H]2OC(=O)CC(C)(C)S", "note": "(some centres not stated)", "values": [{"measurement": "IC50", "setting": "[4]", "value": 20, "unit": "nM"}]}, {"smiles": "CC(=O)O[C@H]1C(=O)[C@@]2(C)[C@H]([C@H](OC(=O)c3ccccc3)[C@]3(O)C[C@H](OC(=O)[C@H](O)[C@@H](NC(=O)c4ccccc4)c4ccccc4)C(C)=C1C3(C)C)[C@]1(OC(C)=O)CO[C@@H]1C[C@@H]2O", "note": "[PACLITAXEL]", "values": [{"measurement": "Activity", "setting": "[7]", "value": -11, "unit": "%"}, {"measurement": "Activity", "setting": "[8]", "value": 23, "unit": "%"}, {"measurement": "Stenosis", "setting": "[9]", "value": 22.6, "unit": "%"}, {"measurement": "IC50", "setting": "[4]", "value": "~1", "unit": "nM"}]}]}
